This is a sample that favours compounds with a hit; in the whole collection about 3.7% have one here.
EBV gp42 inh: blocks Epstein-Barr virus glycoprotein 42 binding; Fluorescence polarization binding assay, mP read-out; inhibition, % (tested at 21.74 µM); hit rate 0.42% among 220,000; in the data active = inhibition above about 50%
Target sequence (Q1HVG2 whole entry, looked up): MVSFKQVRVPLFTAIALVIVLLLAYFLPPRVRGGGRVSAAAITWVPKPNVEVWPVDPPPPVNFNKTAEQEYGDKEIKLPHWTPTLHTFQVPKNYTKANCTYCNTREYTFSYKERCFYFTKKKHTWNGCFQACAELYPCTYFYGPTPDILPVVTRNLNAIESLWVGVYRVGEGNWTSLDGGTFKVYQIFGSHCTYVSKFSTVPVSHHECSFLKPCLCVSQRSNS
14-3-3 Bad PPI: disrupts binding of bovine 14-3-3 zeta to phospho-Bad peptide; TR-FRET 14-3-3zeta/Dy647-pBad peptide displacement, 1 h; inhibition, % at 21.7 µM; hit rate 0.71% among 220,000;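 active = inhibition above about 70%, limit read from the data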;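 also: 0% = full 14-3-3 plus peptide FRET controls and 100% = background without 14-3-3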
WT yeast gro inh: growth inhibition of WT yeast, mitochondrial fusion screen | inhibition, % at 10 µM | hit rate 2.1% among 190,000 | mitochondrial fusion phenotypic screen, WT strain; in the data active = inhibition above about 58%; tested in S. cerevisiae
eIF4E 4G PPI: blocks eIF4E binding to eIF4G; P63073+Q04637; TR-FRET eIF4E-eIF4GI(517-606) binding, 2 h; inhibition, % at 21.7 µM; hit rate 0.37% among 220,000;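 also: 0% = full FRET control wells and 100% = background wells lacking eIF4GI fragment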
p47phox inh: inhibitors of human p47phox binding | P14598 | p47phox/p22phox peptide binding, fluorescence polarization, 2 h | inhibition, % at 24.7 µM | hit rate 0.53% among 220,000 | AID 1274;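 also: 0% = p47phox with labelled peptide and 100% = labelled peptide alone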
Target sequence (P14598 whole entry, looked up): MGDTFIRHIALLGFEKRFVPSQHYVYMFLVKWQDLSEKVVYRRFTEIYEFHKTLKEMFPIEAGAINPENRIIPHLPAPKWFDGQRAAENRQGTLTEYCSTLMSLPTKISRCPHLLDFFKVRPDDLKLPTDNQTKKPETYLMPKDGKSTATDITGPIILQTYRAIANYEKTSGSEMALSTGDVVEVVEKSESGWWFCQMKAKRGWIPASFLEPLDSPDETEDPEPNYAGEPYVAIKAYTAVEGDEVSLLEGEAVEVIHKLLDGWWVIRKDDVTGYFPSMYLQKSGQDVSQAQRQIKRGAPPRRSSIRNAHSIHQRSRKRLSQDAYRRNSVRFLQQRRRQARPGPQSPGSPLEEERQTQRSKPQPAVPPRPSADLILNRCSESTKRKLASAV
RBBP9 inh: human RBBP9 hydrolase inhibition; recombinant RBBP9, FP-Rh probe fluorescence polarization; inhibition, % at 7.94 µM; hit rate 0.2% among 220,000; AID 1515;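 active = inhibition above the campaign mean of all tested compounds plus 3 SD, cut at about 14% in these data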;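 also: plate controls were DMSO wells with RBBP9 for no effect and wells lacking RBBP9 protein for full effect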
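Assay system: recombinant human RBBP9; Reagent: Serine-hydrolase probe FP-Rh, 375 nM pre-mixing; Doses: 7.94 µM single dose, 0.794% DMSO; Incubation: 30 min then 45 min, 25 °C; Detection: fluorescence polarization (mP), excitation 525 nm, emission 598 nm; Evaluation: percent inhibition from mP, scaled between DMSO and no-protein wells.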
* = called active by the depositor; x = no result given; [ ] = another dose, or the depositor's remark.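 The calls were made as follows, unless noted: active = inhibition above about 30% (limit read from the data); inactive = the rest.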

SMILES | EBV gp42 inh | 14-3-3 Bad PPI | WT yeast gro inh | eIF4E 4G PPI | p47phox inh | RBBP9 inh
CN(Cc1ccccc1)C(=O)COC(=O)c1ccc(Cl)cc1N | -2 | 4 | -4 | 5 | 1 | -4
CCOc1ccc(-c2ccc(SC)nn2)cc1 | 3 | -16 | 68* | 1 | 2 | -8
COc1ccccc1N1CC(C)(C)C(=O)N(C(=O)c2c(F)cccc2Cl)C1=S | -10 | 4 | x | 3 | 7 | 0
CC(C)CC(c1nnnn1Cc1ccccc1)N1CCN(C(=O)c2ccco2)CC1 (configuration not stated) | -14 | 86* | 31 | 2 | -8 | -1
COc1ccc(CN2CCN(C(=O)c3ccco3)CC2)cc1OCc1ccccc1 | -20 | 84* | 13 | -4 | -3 | -5
CCOc1ccc(CCNC(=O)c2cc3c(C)nccc3[nH]c2=O)cc1OCC | -2 | -2 | -1 | -3 | -3 | 3
COc1ccc(CN2C=C3C(=O)C(C)(OC(=O)C4CCCC4)C(=O)C=C3C=C2c2ccsc2)cc1 (configuration not stated) | 15 | -2 | x | -9 | -7 | x
CCCCCCCCc1nnc(N)s1 | -14 | -5 | x | -4 | -8 | -8
CCN(CC)CCN1C(=O)C(=O)/C(=C(/O)c2ccc(C)cc2)C1c1cccnc1 (configuration not stated) | -11 | 5 | x | 97* | -3 | 3
CC[n+]1cc(-c2ccccc2)nc(N2CCOCC2)n1 | -70 | 82*[fluorescence artefact?] | -3 | 30 | 39* | -4
COc1ccc(C(O)c2nccc3cc(OC)c(OC)cc23)cc1OC (configuration not stated) | 6 | 92* | 1 | -2 | 1 | 4
CCOc1ccccc1NC(=O)CCCN1C(=S)NC(C)(C)CC1C (configuration not stated) | -12 | -9 | -9 | 0 | 0 | -5
CCOc1ccccc1NC(C)C(=O)Nc1cc(C(F)(F)F)ccc1N1CCOCC1 (configuration not stated) | -11 | 7 | 69* | -3 | -2 | -1
COc1cccc(CNC(=O)C23CN(Cc4ccccc4)CC2C(c2ccc([N+](=O)[O-])cc2)=NO3)c1 (configuration not stated) | 3 | 71* | 30 | -4 | -3 | -12
COCCn1c(SCC(=O)N2CCCc3ccccc32)nc2c(c1=O)SC(C)C2 (configuration not stated) | -21 | 2 | -23 | 3 | -7 | -7
CN1CCCN(Cc2ccccc2C(F)(F)F)CC1 | -22 | 81* | 3 | 94* | 7 | -5
COc1cc(CCC(=O)N2CCN(c3ncccn3)CC2)cc(OC)c1OC | 86* | 12 | 3 | 1 | -3 | -16
CCC(CC)c1nnc(NC(=O)Cc2ccccc2[N+](=O)[O-])s1 | 2 | -1 | -17 | -5 | -5 | -9
COc1ccc(N(Cc2cc3cccc(C)c3[nH]c2=O)C(=O)C2CCCO2)cc1 (configuration not stated) | -7 | -6 | x | -4 | -6 | -15
CCOC(=O)Cn1c(=O)c(-c2cc(Br)ccc2N)nc2ccccc21 | 60* | -3 | x | 0 | -120 | -4
Cc1nc(N2CCN(C)CC2)c2sc(=S)n(C)c2n1 | -4 | -1 | -19 | 6 | 106* | 0
N#C[C@H]1[C@H](c2ccccc2)[C@](C#N)(C(=O)c2ccccc2)[C@@H]2C=Cc3ccccc3N21 | -2 | -15 | 63* | -8 | -61 | -7
CCCCOc1ccc(CSCCNC(=S)Nc2ccccc2)cc1 | -15 | -4 | 53 | 4 | -9 | -11
Cc1cccc(Oc2ncnc3onc(C)c23)c1C | 3 | 85*[fluorescence artefact?] | -16 | -3 | 5 | -11
CCOc1ccccc1OCc1nn2c(COc3ccccc3)nnc2s1 | -23 | -8 | 20 | 32* | -16 | -8
SMILES | EBV gp42 inh | 14-3-3 Bad PPI | WT yeast gro inh | eIF4E 4G PPI | p47phox inh | RBBP9 inh
CCOc1ccccc1OCC(=O)Nc1ccc(S(=O)(=O)N(C)C)cc1 | -17 | 2 | 69* | 5 | -18 | -6
O=C(Nc1nc(-c2ccccn2)cs1)c1cc(Cl)ccc1[N+](=O)[O-] | -2 | -14 | 70* | 0 | -11 | -5
Cc1ccc(/C=C/C(=O)N2CCCC(C)C2)cc1 (configuration not stated) | -18 | -5 | -12 | 8 | 1 | -2
Cc1cc(C)c(C)c(S(=O)(=O)N2CCN(c3ccc(O)cc3)CC2)c1C | 12 | -6 | 13 | 1 | -11 | 2
CN(C)N=Nc1nc2c(c(=O)n(C)c(=O)n2C)n1CC1CO1 (configuration not stated) | -3 | -4 | x | -2 | -1 | -5
CCOC(=O)c1c(NC(NC(C)=O)C(Cl)(Cl)Cl)sc2c1CCCC2 (configuration not stated) | -2 | -3 | 67* | 3 | -6 | -4
N#Cc1cc(-c2ccccc2)nc(N2CCNCC2)n1 | -16 | 1 | x | 3 | -7 | 0
O=C(CSCc1nc2ccccc2[nH]1)Nc1ccc2ccccc2c1 | -14 | -7 | 2 | -8 | -10 | -8
O=C(NC(=S)Nc1ccc2oc(-c3cccnc3)nc2c1)c1cccc(Cl)c1 | 2 | 81* | -12 | -5 | 17 | -4
O=C(c1ccccc1)N1CCCC(C(=O)N2CCN(c3ccccc3)CC2)C1 (configuration not stated) | -9 | -5 | x | -2 | 4 | -7
COc1ccc(C(=O)NN/C(=N/S(=O)(=O)c2ccc(C)cc2)c2ccccc2)cc1 | -13 | 1 | x | 4 | -18 | -12
O=C(Nc1ccc(O)c(-c2nc3ccccc3s2)c1)c1cc(=O)c2ccccc2o1 | 9 | 76* | -12 | 12 | -54 | -7
COc1ccc(-c2cn3nc4c(nc3n2)CCCC4)cc1 | 96* | -2 | 6 | 0 | -31 | 0
C=CCCCCCCCCC(=O)NN | -4 | 6 | 7 | 1 | -14 | 0
COCc1nc2ccccc2n1Cc1ccccc1 | -9 | -5 | 15 | 5 | -6 | -4
Cn1cc(Cl)c(C(=O)Nc2nc3ccc(Cl)cc3s2)n1 | 4 | 2 | 12 | -23 | -9 | -12
Cc1ccc(OCC(=O)Nc2sc3c(c2C#N)CC(C)(C)NC3(C)C)cc1 | -17 | -4 | -12 | 2 | -8 | -10
O=C(c1ccc2c(=O)n(C3CCCC3)c(=S)[nH]c2c1)N1CCCCCC1 | -6 | -12 | 96* | -2 | -10 | 1
Cc1ccc(NS(=O)(=O)c2cc(C(=O)Nc3cccc([N+](=O)[O-])c3)ccc2C)cc1 | -1 | 4 | 64* | 0 | -10 | -20
CN(Cc1ccon1)C(=O)CC1C(=O)NCCN1CC1CCCCC1 (configuration not stated) | -10 | -4 | 7 | -1 | -7 | -3
O=C(Nc1ccc(Cc2ccncc2)cc1)c1ccc(S(=O)(=O)N2CCCC2)cc1 | 3 | -11 | 1 | 0 | -2 | -3
Cc1ccc2c(c1)c1c3n2CCN(C(=O)C2CC2)C3CCC1 (configuration not stated) | 1 | -3 | 8 | 0 | -6 | 4
COCCN(C(=O)Cc1cccs1)c1nnc(-c2ccncc2)s1 | -25 | 82* | -8 | -4 | -70 | 1
O=C(Nc1ccc(N2CCOCC2)cc1N1CCOCC1)c1ccc([N+](=O)[O-])cc1 | 5 | -1 | 6 | 1 | -13 | -6

Screening results: PubChem BioAssay, several laboratories
